Sampled rows, rich in hits. Any-hit rate of the full collection: about 5.8%.
T cruzi growth-1: T. cruzi intracellular proliferation inhibitors, primary screen, cell-based, beta-gal Tulahuen parasites, NIH3T3 host, luminescence; 5.9% of 77,000 active; inhibition, % at 8.34 µM; T. cruzi beta-gal in NIH3T3, GalScreen luminescence, 90 h;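 active = mean inhibition above about 93%, with at least 55% of replicates each passing it, limit read from the data, passing the limit was not always enough; inconclusive = only one of those two conditions holds; inactive = neither condition holds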
Pf Dd2 inh: P. falciparum Dd2 growth inhibitors, primary screen, SYBR Green fluorescence, single dose replicates; AID 1159554, 2015; activity change, % at 10 µM; 2.3% of 94,000 active; 72 h; hits give low values; in the data active = activity change below about -80%; inconclusive = no clear call, values can overlap the other calls
GASC1 inh: inhibitors of GASC-1 (KDM4C) histone demethylase, primary screen, biochemical, single concentration HTS | Lysine-specific demethylase 4C (Homo sapiens), Q9H3R0 | GST-KDM4C 2-372, H3K9me3 peptide, LANCE TR-FRET | inhibition, % at 12.5 µM | 0.15% of 96,000 active;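 active = mean replicate inhibition above about 25%, with at least 55% of replicates also reaching it, limit read from the data, passing the limit was not always enough; inconclusive = only one of those two conditions met; inactive = neither condition met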
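Material: GST-tagged GASC-1 (JMJD2C) catalytic fragment, aa 2-372. Input: enzyme final amount 10 nM. Medium: HEPES buffer, pH 7.5, plus ascorbate. Reagent: H3K9me3 peptide substrate, Fe(II), 2-oxoglutarate. Doses: single dose. Times: reaction 30 min RT, detection step 1 h RT. Measured by: LANCE TR-FRET. Evaluation: Fall in 671/618 emission ratio as inhibition.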
IDH1 R132H inh: inhibitors of IDH1 R132H reductase, primary screen, biochemical, plate reader, single point. 0.18% of 70,000 active. diaphorase/resazurin fluorescence, 60 min. inhibition, % at 10 µM. Isocitrate dehydrogenase [NADP] cytoplasmic (Homo sapiens), O75874; in the data active = inhibition above about 34%; inconclusive = no clear call, values can overlap the other calls; inactive = below about 11%;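 note: 0% = DMSO and 100% = no enzyme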
Target sequence (O75874 whole entry R132H): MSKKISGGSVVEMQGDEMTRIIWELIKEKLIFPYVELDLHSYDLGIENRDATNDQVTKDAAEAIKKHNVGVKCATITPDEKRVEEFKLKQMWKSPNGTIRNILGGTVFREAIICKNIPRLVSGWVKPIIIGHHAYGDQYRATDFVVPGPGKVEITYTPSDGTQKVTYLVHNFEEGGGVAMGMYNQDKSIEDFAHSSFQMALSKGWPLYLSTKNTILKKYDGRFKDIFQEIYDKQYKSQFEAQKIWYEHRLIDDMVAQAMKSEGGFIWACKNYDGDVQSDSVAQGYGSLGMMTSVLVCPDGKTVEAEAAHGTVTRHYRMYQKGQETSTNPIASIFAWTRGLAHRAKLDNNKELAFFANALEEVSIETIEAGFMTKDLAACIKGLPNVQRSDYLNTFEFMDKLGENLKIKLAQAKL
T cruzi growth-2: T. cruzi intracellular proliferation inhibitors, confirmation, cell-based, NIH3T3 host, beta-gal parasite, luminescence, cherry-pick; T. cruzi beta-gal in NIH3T3, GalScreen luminescence, 90 h; shares compounds with T cruzi growth-1; inhibition, % at 8.35 µM; 72% of 5,600 active;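 active = mean replicate inhibition above about 95% and at least 55% of replicates individually reaching it, limit read from the data; inconclusive = only one of the two criteria is met; inactive = neither criterion is met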
T cruzi growth-3: inhibitors of intracellular T. cruzi replication, confirmation, NIH3T3 host cells, beta-gal parasites, cherry-pick, set 2. shares compounds with T cruzi growth-1. T. cruzi beta-gal in NIH3T3, GalScreen luminescence, 90 h. inhibition, % at 2.09 µM. 21% of 5,600 active;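 active = mean inhibition above about 95%, with at least 55% of replicates also reaching it, limit read from the data; inconclusive = meets just one of the two conditions; inactive = meets neither condition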;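 note: plate controls were neutral control median for no effect and positive control median for full effect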
3T3 cytotox: cytotoxicity in mouse NIH/3T3 fibroblasts, confirmation, cytotoxicity control for T. cruzi proliferation inhibitor project, cell-based, cherry-pick, single point; shares compounds with T cruzi growth-1; AID 651742, 2012; 14% of 5,600 active; NIH/3T3 viability, CellTiter-Glo ATP luminescence, 90 h; cytotoxicity (signal decrease), % at 8.35 µM;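 active = mean signal decrease across replicates above about 35% based on untreated-well scatter, with enough replicates individually passing, limit read from the data; inconclusive = no rule stated though some were filed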;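 note: 0% = median of neutral control wells and 100% = median of positive control wells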
NIH3T3 tox 2: NIH/3T3 fibroblast cytotoxicity, confirmation, cytotoxicity control, cell-based, cherry-pick, single point, set 2. shares compounds with T cruzi growth-1. inhibition, % at 24.9 µM. 56% of 5,600 active. NIH/3T3 viability, CellTiter-Glo ATP luminescence, 90 h;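 active = mean loss of cell viability signal at or above a set limit, and enough replicates individually reaching it; inconclusive = meets only the mean limit or only the replicate share; inactive = meets neither condition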;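 note: 0% = median of neutral control wells and 100% = median of positive control wells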
Numbers without * were called inactive; ? = inconclusive; / = no result given.

SMILES	T cruzi growth-1	Pf Dd2 inh	GASC1 inh	IDH1 R132H inh	T cruzi growth-2	T cruzi growth-3	3T3 cytotox	NIH3T3 tox 2
CSc1n[nH]c(=O)c2cc(C)nn12	/	/	/	0	/	/	/	/
CS(=O)(=O)N(CC(=O)NC1CCCCCC1)c1ccc(I)cc1	/	/	/	0	/	/	/	/
CCOc1ccc(-n2nc3ccc(NC(=O)COc4ccccc4Cl)cc3n2)cc1	/	/	/	0	/	/	/	/
C[C@@H]1CCCCO[C@H](CN(C)C(=O)c2ccncc2)[C@@H](C)CN([C@@H](C)CO)C(=O)c2cc(NC(=O)c3ccncc3)ccc2O1	101*	0	1	1	-14	-24	12	8
CS(=O)(=O)N(CC(=O)Nc1cc(Cl)ccc1Cl)c1ccc2c(c1)OCCO2	/	/	/	0	/	/	/	/
COc1ccc(-c2ccc([C@H]3[C@H](CO)N4CCCCN(C(=O)c5ccc6c(c5)OCO6)C[C@@H]34)cc2)cc1	111*	-47	-1	/	100*	62	32	90*
CC(=O)N1CCCCN2[C@H](CO)[C@@H](c3ccc(-c4cccc(C)c4)cc3)[C@@H]2C1	4	34	0	/	/	/	/	/
CS(=O)(=O)N(CC(=O)Nc1ccc2c(c1)OCCO2)c1cccc(F)c1	/	/	/	0	/	/	/	/
C[C@H]1CN([C@@H](C)CO)S(=O)(=O)c2ccc(C#CC3CC3)cc2O[C@H]1CN(C)Cc1ccccc1F	106*	-11	14	-1	106*	77	11	107*
CCOc1cccc(-c2nnc(SCC(=O)n3c4c(c5ccccc53)CCCC4)n2C)c1	/	/	/	0	/	/	/	/
C[C@H]1CN([C@@H](C)CO)C(=O)c2cc(NC(=O)CCCN(C)C)ccc2O[C@H]1CN(C)C(=O)Nc1ccccc1	/	/	/	2	/	/	/	/
C[C@H]1CCCCO[C@H](CN(C)Cc2ccc(Cl)c(Cl)c2)[C@@H](C)CN([C@@H](C)CO)C(=O)c2cc(NC(=O)Nc3ccccc3)ccc2O1	69	-61	-2	/	/	/	/	/
C[C@H]1CN([C@@H](C)CO)S(=O)(=O)c2ccc(/C=C/c3ccccc3)cc2O[C@H]1CN(C)C(=O)Nc1ccc(F)cc1	11	15	2	0	/	/	/	/
Cc1cccc(-c2ccc([C@H]3[C@@H](CO)N4CCCCN(S(=O)(=O)c5ccccc5C)C[C@@H]34)cc2)c1	111*	-13	-1	/	112*	89	9	-3
O=C(C1CCC1)N1CCCCN2[C@H](CO)[C@@H](c3ccc(C#CC4(O)CCCC4)cc3)[C@@H]2C1	58	14	1	/	/	/	/	/
Cc1ccc(N=C2NC(=O)CC(C(=O)Nc3ccc(Cl)cc3)S2)cc1C (stereo unspecified)	/	/	/	-1	/	/	/	/
Cc1ccc(-c2ccc3c(c2)O[C@H](CN(C)C(=O)C2CCC2)[C@H](C)CN([C@@H](C)CO)S3(=O)=O)cc1	121*	-50	2	/	83	73	41*	78*
Cc1ccc(-c2nnc(SCC(=O)Nc3c(Cl)cc(Cl)cc3Cl)n2C)cc1	/	/	/	0	/	/	/	/
C[C@@H]1CCCCO[C@H](CN(C)C(=O)Nc2ccc3c(c2)OCO3)[C@H](C)CN([C@@H](C)CO)C(=O)c2cc(NC(=O)NC3CCCCC3)ccc2O1	64	-73	3	/	/	/	/	/
COc1cccc(-c2ccc3c(c2)[C@H]2[C@H](CCN2S(=O)(=O)c2ccccc2OC)[C@H](CO)N3)c1	?	-42	1	/	102*	91	-9	-36
COc1cccc(-c2ccc3c(c2)O[C@H](CN(C)C(=O)C2CC2)[C@H](C)CN([C@H](C)CO)S3(=O)=O)c1	80	7	2	/	/	/	/	/
Cc1ccc2nc(-c3ccccn3)cc(C(=O)NCc3cnn(C)c3)c2c1	/	/	/	0	/	/	/	/
O=C(C[C@@H]1CC[C@@H]2[C@H](COC[C@@H](O)CN2C(=O)Nc2ccc(Cl)c(Cl)c2)O1)NCc1ccncc1	127*	-8	10	/	74	-8	4	?
Cc1ccc(-c2noc(CCC(=O)Nc3cccc([N+](=O)[O-])c3)n2)cc1	/	/	/	-1	/	/	/	/
C[C@@H]1CN([C@@H](C)CO)C(=O)c2c(c3ccccc3n2C)-c2ccccc2CO[C@H]1CN(C)S(C)(=O)=O	21	6	0	/	/	/	/	/
SMILES	T cruzi growth-1	Pf Dd2 inh	GASC1 inh	IDH1 R132H inh	T cruzi growth-2	T cruzi growth-3	3T3 cytotox	NIH3T3 tox 2
CS(=O)(=O)N(CC(=O)NC1CCCC1)c1cc(Cl)c(Cl)cc1Cl	/	/	/	0	/	/	/	/
CC(C)Oc1ccccc1-c1nc(SCC(N)=O)n[nH]1	/	/	/	0	/	/	/	/
C[C@@H]1CN([C@H](C)CO)C(=O)c2cc(NC(=O)Nc3ccc(F)cc3)ccc2O[C@@H](C)CCCCO[C@@H]1CN(C)Cc1ccc(Cl)c(Cl)c1	101*	-79	12	0	96*	105*	-29	-12
C[C@H]1CN([C@@H](C)CO)S(=O)(=O)c2ccc(C3=CCCC3)cc2O[C@@H]1CN(C)S(=O)(=O)c1ccc(F)cc1	123*	-42	1	/	97*	101*	45*	10
COc1ccccc1C#Cc1ccc([C@@H]2[C@H](C#N)N(C(=O)C3CCCC3)[C@H]2CO)cc1	/	-79	-5	/	/	/	/	/
CO[C@@H]1CN(C)C(=O)c2ccc(NC(=O)Cc3ccccc3)cc2OC[C@@H](C)N(CCc2ccccc2)C[C@H]1C	99*	-61	0	0	100*	104*	-4	11
COc1ccc(CN(C)C[C@H]2OCCCC[C@H](C)Oc3ccc(NC(=O)Nc4ccc(C(F)(F)F)cc4)cc3C(=O)N([C@@H](C)CO)C[C@H]2C)cc1	59	-75	/	/	/	/	/	/
CN(C)CC(=O)N1CCCCN2[C@H](C1)[C@@H](c1ccc(/C=C/c3ccccc3)cc1)[C@@H]2CO	-46	-2	1	/	/	/	/	/
COc1cccc(-c2ccc3c(c2)O[C@H](CN(C)C(=O)C2CCC2)[C@H](C)CN([C@@H](C)CO)S3(=O)=O)c1	103*	-39	0	-1	95*	58	57*	78*
COCC(=O)N1CCCCN2[C@@H](CO)[C@H](c3ccc(-c4ccc(OC)cc4)cc3)[C@@H]2C1	104*	24	0	/	72	52	18	19
CC(=O)N1CCCCN2[C@@H](CO)[C@H](c3ccc(-c4ccc(C)cc4)cc3)[C@@H]2C1	120*	-9	-1	/	65	30	?	76*
CCCC#Cc1ccc2c(c1)O[C@@H](CN(C)S(=O)(=O)c1cccc(F)c1)[C@H](C)CN([C@@H](C)CO)S2(=O)=O	124*	-32	0	-1	106*	108*	33	67*

Bioassay records (PubChem)
